According to ChEMBL document CHEMBL1156706, “Structure-activity relationships of novel heteroaryl-acrylonitriles as cytotoxic and antibacterial agents” (Eur J Med Chem, 2008):
Values after ≈ are worked out from the molar mass of the structure shown. Active and inactive are the calls of the source. The calls are words filed in the database; no cut-off is given here.

Assays:
RT-4 = assay: Cytotoxicity against human RT4 cells after 96 hrs by microtiter assay; format: functional, cell-based; settings: RT-4, 96 h
Summary of the method: (§1)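 DSMZ cell lines in RPMI 1640 with 10% FCS. DMF stocks diluted 1000-fold into medium. Continuous exposure 96 h at 37 °C, 5% CO2. Adherent cells stained with crystal violet. IC50 (50% growth inhibition vs untreated control) obtained by least-squares fitting of dose–response curves, averaging 2–5 independent determinations.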

RT-112 = assay: Cytotoxicity against human RT112 cells after 96 hrs by microtiter assay; format: functional, cell-based; settings: RT-112, 96 h; summary of the method: as §1
5637 = assay: Cytotoxicity against human 5637 cells after 96 hrs by microtiter assay; format: functional, cell-based; settings: Homo sapiens, 5637, 96 h; summary of the method: as §1
[1] = Cytotoxicity against human KYSE70 cells after 96 hrs by microtiter assay; format: functional, cell-based; settings: KYSE-70, 96 h; summary of the method: as §1
KYSE-510 = assay: Cytotoxicity against human KYSE510 cells after 96 hrs by microtiter assay; format: functional, cell-based; settings: KYSE-510, 96 h; summary of the method: as §1
[2] = Cytotoxicity against human KYSE520 cells after 96 hrs by microtiter assay; format: functional, cell-based; settings: KYSE-520, 96 h; summary of the method: as §1
YAPC = assay: Cytotoxicity against human YAPC cells after 96 hrs by microtiter assay; format: functional, cell-based; summary of the method: as §1
DAN-G = assay: Cytotoxicity against human DAN-G cells after 96 hrs by microtiter assay; format: functional, cell-based; summary of the method: as §1
SISO = assay: Cytotoxicity against human SISO cells after 96 hrs by microtiter assay; format: functional, cell-based; summary of the method: as §1
[3] = Cytotoxicity against human LCLC-103H cells after 96 hrs by microtiter assay; format: functional, cell-based; summary of the method: as §1
MCF7 = assay: Cytotoxicity against human MCF7 cells after 96 hrs by microtiter assay; format: functional, cell-based; settings: MCF7, 96 h; summary of the method: as §1
A-427 = assay: Cytotoxicity against human A427 cells after 96 hrs by microtiter assay; format: functional, cell-based; settings: A-427, 96 h; summary of the method: as §1
HL-60 [4] = assay: Cell cycle arrest in human HL60 cells assessed as accumulation at G0/G1 phase at 0.15 uM after 72 hrs by FACS relative to untreated control; format: functional, cell-based
Summary of the method: (§2)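 Unsynchronized HL-60 cells treated 24 or 72 h across 0.03–1 µM. Cells fixed in 70% ice-cold ethanol and DNA stained with propidium iodide. Fractions in G0/G1, S and G2/M quantified by flow cytometry and compared with untreated control.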

HL-60 [5] = assay: Cell cycle arrest in human HL60 cells assessed as accumulation at G2/M phase at 0.15 uM after 72 hrs by FACS relative to untreated control; format: functional, cell-based; summary of the method: as §2
HL-60 [6] = assay: Cell cycle arrest in human HL60 cells assessed as accumulation at G0/G1 phase at 0.3 uM after 72 hrs by FACS relative to untreated control; format: functional, cell-based; summary of the method: as §2
HL-60 [7] = assay: Cell cycle arrest in human HL60 cells assessed as accumulation at G2/M phase at 0.3 uM after 72 hrs by FACS relative to untreated control; format: functional, cell-based; summary of the method: as §2
Enterococcus hirae = assay: Antibacterial activity against Enterococcus hirae NCTC 10541 after 24 hrs; format: functional, organism-based; settings: NCTC 10541, 24 h
Summary of the method: (§3)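 Overnight culture diluted in Mueller–Hinton broth to 10^5 CFU/ml. Compounds dissolved in DMSO and diluted twofold in broth over 0.24–62.5 […]. Tubes inoculated and incubated 24 h at 37 °C. MIC taken as the lowest concentration with no visible growth. Clear tubes were subcultured onto Mueller–Hinton agar, and MBC was taken as the minimal concentration killing the organisms after 24 h.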

Staphylococcus aureus = assay: Antibacterial activity against Staphylococcus aureus NCTC 4163 after 24 hrs; format: functional, organism-based; settings: NCTC 4163, 24 h; summary of the method: as §3
[8] = test system: Staphylococcus epidermidis; assay: Antibacterial activity against Staphylococcus epidermis NCTC 14990 after 24 hrs; format: functional, organism-based; settings: NCTC 14990, 24 h; summary of the method: as §3
HL-60 [9] = assay: Cell cycle arrest in human HL60 cells assessed as accumulation at G0/G1 and G2/M phases at 0.3 uM after 72 hrs by FACS relative to untreated control
HL-60 [10] = assay: Cell cycle arrest in human HL60 cells assessed as accumulation at G0/G1 and G2/M phases at 0.15 uM after 72 hrs by FACS relative to untreated control

Work on `N#C/C(=C\c1ccc([N+](=O)[O-])s1)c1nc2ccccc2[nH]1` yielded an IC50 (RT-4) of 530 nM, an IC50 (RT-112) of 440 nM and an IC50 5637 of 190 nM. For the same compound, the IC50 [1] was 190 nM, the IC50 (KYSE-510) was 400 nM and the IC50 [2] was 130 nM. For the same compound, the IC50 (YAPC) was 210 nM, the IC50 (DAN-G) was 600 nM and the IC50 (SISO) was 480 nM. For the same compound, the IC50 [3] was 210 nM, the IC50 (MCF7) was 260 nM and the IC50 (A-427) was 150 nM. The Activity (HL-60 [4]) was “Active”, the Activity (HL-60 [5]) was “Active” and the Activity (HL-60 [6]) was “Active”. The Activity (HL-60 [7]) was “Active”, the MIC (Enterococcus hirae) was > 210 µM and the MIC (Staphylococcus aureus) was 6.4 µM (≈ 1.9 µg/mL). The MIC [8] was 3.2 µM (≈ 0.948 µg/mL), the Activity (HL-60 [9]) was “Active” and the Activity (HL-60 [10]) was “Active”.
